Data on 1 molecule can be found in PMC5722212 (Chemistry (Weinheim an der Bergstrasse, Germany), 2017).

The subject of one test is Akt. Briefly: Western blot analysis of cytosolic Hsp90-dependent client protein Akt. The test is classed as cell-based. Conditions: geldanamycin 0.5 μM, 24 h; all cell lines. The gist of the method: (§1)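 MDA-MB-231 and PC3-MM2 (DMEM), SK-MEL-28 (EMEM) or A549 (F-12K) cells, each in medium with 10% FBS and penicillin/streptomycin, were seeded at 100,000 cells/mL and grown 24 h at 37°C, 5% CO2. Cells were then treated with test compound, geldanamycin (0.5 μM) or DMSO vehicle for 24 h. Cold-PBS harvest, lysis with protease inhibitors, BCA-equalised protein, reducing 10% gels, PVDF, HRP chemiluminescence; actin loading control.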

A further test has as its system Hsp70. Briefly: Western blot analysis of Hsp70 induction. Type of test: cell-based. Conditions: geldanamycin 0.5 μM, 24 h; all cell lines. The essentials:
as §1
(A western blot detects proteins with antibodies after separation by electrophoresis.)

`COC1=C2C[C@@H](C)C[C@H](OC)[C@H](O)[C@@H](C)/C=C(\C)[C@H](OC(N)=O)[C@@H](OC)/C=C\C=C(/C)C(=O)NC(=CC1=O)C2=O` [geldanamycin]: in the test with Akt, the “degradation of Akt” value is recorded as “induced the degradation of Akt”. In addition, the “levels of Hsp70” value in the test with Hsp70 is recorded as “increased the levels of Hsp70”.
